Sampled rows, rich in hits. Any-hit rate of the full collection: about 2%.
Fh CTSL1 inh: Fasciola hepatica cathepsin L1 inhibitors, primary screen, counter-screen for PFM18AAP inhibitor project, biochemical, QFRET, fluorogenic peptide substrate. recombinant F. hepatica cathepsin L1, Z-Leu-Arg-MCA fluorescence. inhibition, % at 5.96 µM. 300,000 compounds, 0.49% hits. AID 1906, 2009;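 active = inhibition above the mean of all tested compounds plus 3 SD, set per screening campaign, cut at about 17% in these data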;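 note: 0% = plate median of test compound wells and 100% = 1 µM Z-Phe-Ala-diazomethylketone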
GSTO1 counter: inhibitors of recombinant GSTO1, primary screen, counter-screen for RBBP9 inhibitor project, biochemical, fluorescence polarization; inhibition, % at 5.96 µM; 300,000 compounds, 1.1% hits; activity-based probe fluorescence polarization; AID 1974, 2009;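 active = inhibition above the campaign mean inhibition plus 3 SD, cut at about 35% in these data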;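 note: 0% = GSTO1-1 with DMSO and 100% = wells lacking GSTO1-1 enzyme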
Target sequence (P78417 whole entry, looked up): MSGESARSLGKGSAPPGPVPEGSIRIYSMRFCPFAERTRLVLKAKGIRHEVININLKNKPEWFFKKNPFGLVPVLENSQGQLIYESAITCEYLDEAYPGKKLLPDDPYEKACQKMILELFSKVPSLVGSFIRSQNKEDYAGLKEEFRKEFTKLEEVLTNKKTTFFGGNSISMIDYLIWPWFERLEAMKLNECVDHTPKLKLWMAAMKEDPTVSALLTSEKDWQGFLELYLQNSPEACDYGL
Apaf-1 inh: inhibitors of human Apaf-1 apoptosome, primary screen, biochemical, DEVD-Rh110 fluorescence, uHTS; Apoptotic protease-activating factor 1 (Homo sapiens), O14727; reconstituted apoptosome caspase-3 activity; inhibition, % at 20 µM; 330,000 compounds, 0.71% hits; AID 489030, 2010; active = inhibition of at least 40% at 20 µM;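 note: plate controls were DMSO wells for no effect and DEVD-CHO caspase inhibitor wells for full effect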
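System: Apoptosome proteins | Medium: Hepes pH 7.5 with detergent and BSA | Also added: Cytochrome c trigger plus (Z-DEVD)2-Rh110 caspase-3 substrate | Incubation: 30 min compound preincubation, 50 min activation, room temperature | Detection: Rhodamine 110 fluorescence at Ex 480/Em 540 nm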
PAD4 inh: human PAD4 inhibitors, primary screen, biochemical, fluorescence polarization, 1536-well format; inhibition, % at 6.36 µM; AID 485272, 2010; recombinant PAD4, RCA probe fluorescence polarization; 330,000 compounds, 0.41% hits;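 active = percent inhibition above a cutoff equal to the mean of all tested compounds plus 3 SD, cut at about 15% in these data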;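 note: 0% = PAD4 with RCA probe and DMSO and 100% = probe without PAD4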
UCH37 inh: inhibitors of human UCH37 deubiquitinase, primary screen, biochemical, Ub-AMC cleavage, fluorescence. Ubiquitin carboxyl-terminal hydrolase isozyme L5 (Homo sapiens), Q9Y5K5. purified proteasome/UCH37. inhibition, % (no concentration beside the values). 330,000 compounds, 0.33% hits. AID 588478, 2011;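 active = mean inhibition over replicate wells above about 20%, limit read from the data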;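 note: 0% = compound-free wells with enzyme and 100% = wells lacking proteasome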
Target sequence (Q9Y5K5 whole entry, looked up): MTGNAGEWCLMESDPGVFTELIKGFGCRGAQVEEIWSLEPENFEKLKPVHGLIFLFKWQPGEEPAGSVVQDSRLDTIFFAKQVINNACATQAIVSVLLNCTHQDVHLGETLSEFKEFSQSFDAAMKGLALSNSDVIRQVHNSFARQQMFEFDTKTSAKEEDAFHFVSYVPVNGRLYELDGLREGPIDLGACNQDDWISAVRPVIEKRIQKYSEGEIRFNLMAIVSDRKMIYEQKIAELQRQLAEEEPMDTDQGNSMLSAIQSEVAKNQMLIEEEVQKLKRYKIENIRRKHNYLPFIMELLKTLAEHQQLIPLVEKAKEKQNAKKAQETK
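Test system – human UCH37 enzyme supplied as purified proteasome complex · Incubation – 30 min preincubation with enzyme, 25 min cleavage at room temperature · Detection – AMC fluorescence from Ub-AMC cleavage, excitation 355 nm, emission 460 nm · Benchmarks – no-proteasome wells (full inhibition) and compound-free wells (no inhibition)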
PP5 inh: PP5 phosphatase inhibitors, primary screen, biochemical, fluorescence; purified PP5c, OMFP substrate fluorescence; inhibition, % at 6.7 µM; 320,000 compounds, 0.18% hits;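 active = inhibition above the campaign's mean inhibition across all tested compounds plus 3 SD, cut at about 9.5% in these data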;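 note: 0% = DMSO only and 100% = 100 µM cantharidin control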
GSTO1 confirm: GSTO1 inhibitor hit confirmation, counter-screen for RBBP9 inhibitor project, biochemical, fluorescence polarization, triplicate; 2,400 compounds, 54% hits; inhibition, % at 5.96 µM; shares compounds with GSTO1 counter; recombinant GSTO1, probe fluorescence polarization;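 active = inhibition above the primary screen's cutoff, its mean inhibition plus 3 SD, cut at about 35% in these data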;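 note: loss of polarization as inhibitors block binding of rhodamine sulfonate ester activity probe; 0% = GSTO1 with DMSO and 100% = wells lacking GSTO1 enzyme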
* hit, by the source's call; . = no result given; ! = repeats disagree.

SMILES | Fh CTSL1 inh | GSTO1 counter | Apaf-1 inh | PAD4 inh | UCH37 inh | PP5 inh | GSTO1 confirm
CCOc1ccccc1N1CCN(C2=C(NS(=O)(=O)c3cccs3)C(=O)c3ccccc3C2=O)CC1 | -3.4 | 62.5* | 35.9 | -3.1 | 1.7 | 2.6 | 12.8
Cc1ccccc1NC(=O)COC(=O)CNC(=O)c1sc2ccccc2c1Cl | -7.7 | 1.9 | -1.6 | 6.1 | -0.7 | -1.3 | .
COc1cccc(C=NNC(=O)c2cccc(N3CCCC3=O)c2)c1 | . | . | . | . | 6.8 | . | .
CC(C)(C)c1ccc2c(c1)C(=O)c1ccccc1C2=O | 2.5 | 2.5 | 17.1 | 1.9 | 5.1 | -0.4 | .
CC1(OC(=O)C2CCCC2)C(=O)C=C2C=C(c3ccsc3)N(c3ccccc3)C=C2C1=O (configuration not stated) | -0.4 | 23.0 | 16.4 | -8.1 | 0.6 | 3.8 | .
O=C(CCl)Nc1cccc(-c2cnc3ccccc3n2)c1 | 74.2* | 69.0* | 8.1 | 2.7 | 7.4 | 0.2 | 94.2*
COC(=O)c1ccc(NS(=O)(=O)c2ccc(OC)cc2)cc1 | 0.2 | 4.3 | 0.5 | 1.8 | 0.4 | 1.1 | .
O=C(CNC(=O)c1ccco1)NN=Cc1ccc(O)c([N+](=O)[O-])c1 | . | . | . | . | 3.7 | . | .
O=C(CNC(=S)NC(=O)c1ccc(Br)o1)c1ccccc1 | -2.8 | 45.9* | -16.3 | 0.5 | 0.9 | 2.1 | 15.2
CCN(CC)c1ccc(C=Nc2ccc(N(C)C)cc2)c(O)c1 | 2.5 | 65.7* | 44.5* | 12.2 | 3.2 | 5.0 | -4.3
Cc1cc(N=Cc2c(O)ccc3cc(Br)ccc23)no1 | -2.5 | 46.2* | . | -5.5 | 0.3 | -0.2 | 23.3
Nc1c(C(=O)NC2CC2)sc2nc3c(c(-c4ccco4)c12)CC/C3=C/c1ccco1 | 10.4 | 62.0* | . | -12.7 | 5.9 | 1.5 | 36.7*
CC#CC#Cc1cccc(=O)o1 | 9.7 | 81.5* | . | 1.3 | 10.5 | 1.1 | 79.9*
COc1cccc(C=NNC(=O)c2ccc3nc[nH]c3c2)c1 | . | . | . | . | 6.7 | . | .
Nc1ncnc2oc(-c3ccco3)c(-c3ccco3)c12 | 3.7 | 55.6* | 1.0 | 3.4 | -99.6 | 1.5 | 19.8
CNC(=O)N(O)C1N(N=Cc2cccnc2)C(=S)SC1(C)C (configuration not stated) | . | . | . | . | 6.2 | . | .
CCN1C(=O)C2(C(C#N)=C(N)Oc3c2c(C)nn3-c2ccccc2)c2ccccc21 (configuration not stated) | 0.7 | 38.9* | 5.8 | -3.7 | 1.5 | 4.7 | 9.7
COc1ccc(S(=O)(=O)NN=C(C)c2ccncc2)c(OC)c1 | . | . | . | . | 1.8 | . | .
O=C1C(Cl)=C(NC(=O)c2ccccc2)C(=O)C(Cl)=C1NC(=O)c1ccccc1 | -1.8 | 78.8* | 56.4* | 50.5* | 6.6 | 1.5 | 14.2
COC(=O)CCC(=O)OC1(C)C(=O)C=C2C=C3CCCN3C=C2C1=O (configuration not stated) | 2.0 | 38.3* | 16.3 | -9.3 | 7.3 | 2.1 | 10.4
O=C(NN=C/C=C/c1ccccc1[N+](=O)[O-])c1cccnc1 | . | . | . | . | 9.4 | . | .
Cc1ccc(SCc2c(C(=O)NN=Cc3cccnc3)nnn2-c2nonc2N)cc1 | . | . | . | . | -1.3 | . | .
COc1ccc(NC(=O)c2cc(CC(C)C)nc3ccccc23)cc1 | 3.7 | 0.1 | -3.2 | -4.8 | 6.5 | 0.9 | .
CCN(c1ccc(NC(=O)COC(=O)CCC(=O)c2ccc(F)cc2)cc1)C(C)C | -36.3 | 38.5* | 3.9 | -3.3 | 1.4 | 1.2 | 23.9
CCN(CC)c1ccc(C=Nc2ccc(C)cc2)c(O)c1 | 2.4 | 1.6 | 4.9 | 1.5 | 1.6 | 0.7 | .
S=c1[nH]nc(-c2ccncc2)n1N=Cc1ccccc1Cl | . | . | . | . | 6.5 | . | .
Cc1ccc(-c2cc(NC(=O)CCl)n(-c3ccccc3)n2)cc1 | 75.3* | 73.2* | 2.3 | 1.4 | 4.9 | 2.3 | 86.4*
O=C(O)c1cccc(NN=Cc2cc(Br)cc(Br)c2O)c1 | . | . | . | . | 9.8 | . | .
Cc1ccc(SC/C(O)=C(\C#N)c2nc3ccccc3s2)cc1 | 2.4 | 49.2* | 7.5 | -1.9 | . | 3.0 | 47.9*

Compound activity: PubChem, several laboratories
